Where two headings read alike, the source gives them in different places.
Tests used:
[1] = tested on: human HepG2 cells overexpressing CYP2A6; assay: MN assay in HepG2 cells; format: cell-based; conditions: Supplementary Fig. 1
[2] = tested on: CYP2A6-expressing TK6 cells; assay: MultiFlow DNA damage assay, nuclear P53; format: cell-based, human; conditions: 24 h; for nuclear P53 response (in words): concentrations studied; for increase in nuclear P53 vs vehicle control: 100 μM
[3] = tested on: TK6 cells expressing CYP2A6; assay: TK and HPRT gene mutation test; format: cell-based, human; conditions: Supplementary Table 1
[4] = tested on: CYP2A6-expressing TK6 cells; assay: Relative cytotoxicity; format: cell-based, human; conditions: for cytotoxicity at the highest concentration tested: 24 h, data not shown
[5] = tested on: CYP2A6-expressing TK6 cells; assay: MultiFlow DNA damage assay, γH2A.X formation; format: cell-based, human; conditions: for BMD50 for γH2A.X induction: Bayesian benchmark dose modeling, model-averaged, CES 0.5, 24-h treatment
[6] = tested on: Salmonella typhimurium expressing human CYP2A6; conditions: cited from earlier work
[7] = tested on: CYP2A6-expressing TK6 cells; assay: Cell cycle analysis; format: cell-based, human; conditions: 24 h; for percentage of cells in G2/M phase: vehicle controls 21.6%
[8] = tested on: TK6 cells transduced with CYP2A6, 1A1, 2E1, and 3A4; assay: NDBA level in cell culture medium by UPLC-MS/MS; format: in vitro ADME, human; conditions: 12.5 μM, 24 h; CYP2A6, 1A1, 2E1, and 3A4 expressed in TK6 cells
Summary of the method: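 Cells were incubated 24 h with 12.5 μM test compound; wild-type cells in medium with rat or hamster S9 served as a metabolism reference. Medium was protein-precipitated with acetonitrile, centrifuged 12,000 × g for 5 min and run on C18 UPLC at 40 °C with a water/acetonitrile gradient (0.1% formic acid). Detection was ESI+ MRM at m/z 159.1 > 57.3 (LOD 6.8 nM), expressed relative to wild-type-cell medium (100%).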

[9] = tested on: TK6 cells expressing CYP3A4; assay: In vitro micronucleus assay; format: cell-based, human; conditions: without S9; positive control lasiocarpine at 0.5 μM
[10] = tested on: CYP2A6-expressing TK6 cells; assay: In vitro micronucleus assay; format: cell-based, human; conditions: for %MN response (in words): NDIPA and NDBA at concentrations up to 1 mM; for BMD50 for MN frequency: Bayesian benchmark dose modeling, model-averaged, CES 0.5, 24-h treatment; for genotoxic potency relative to NMPA (BMD50 estimates, both endpoints): MN and γH2A.X BMD50 in CYP2A6-expressing TK6 cells, fold weaker than NMPA
[11] = tested on: TK6 cells; assay: NDBA distribution between medium and cell lysate by UPLC-MS/MS; format: in vitro ADME, human; conditions: Supplementary Fig. 2
[12] = tested on: TK6 cells expressing CYP1A1; assay: In vitro micronucleus assay; format: cell-based, human; conditions: without S9; positive control B(a)P at 1 μM
[13] = tested on: bacteria; conditions: cited from earlier work
[14] = tested on: TK6 cells expressing CYP2E1; assay: In vitro micronucleus assay; format: cell-based, human; conditions: without S9; positive control NDMA at 10 μM
[15] = tested on: rats; conditions: cited from earlier work
[16] = 20 °C; no reference given; cited from earlier work
[17] = tested on: Chinese hamster V79 cells; conditions: exogenous microsomal activation system; ref Kuroki et al. 1977; cited from earlier work
[18] = tested on: wild-type TK6 cells; assay: MultiFlow DNA damage assay, γH2A.X formation; format: cell-based, human; conditions: positive control at 25 and 50 ng/ml

## CCCCN(CCCC)N=O [NDBA, N-nitrosodibutylamine]
[1]
  %MN frequencies (in words): did not increase %MN frequencies
[2]
  nuclear P53 response (in words): did not cause an increase
[3]
  TK or HPRT gene mutations (in words): did not induce TK or HPRT gene mutations
[4]; 1 mM, CYP2A6-expressing TK6 cells
  relative nuclei count: 50%
[5]
  BMD50 for γH2A.X induction: could not be estimated
[6]; ref Fujita and Kamataki 2001
  mutagenicity in the Ames test with metabolic activation by CYP2A6 or CYP1A1: mutagenic
[7]; 1 mM
  G2/M phase cell cycle arrest (in words): did not cause G2/M phase cell cycle arrest
  percentage of cells in G2/M phase (in words): decreased
  percentage of cells in the sub-G1 phase (in words): significantly increased
[8]
  metabolism of NDBA (amount in medium vs wild-type TK6 cells): did not efficiently metabolize NDBA
[9]
  MN formation (in words): no effect
[10]; 24 h
  %MN response (in words): did not cause any significant increase
[10]
  BMD50 for MN frequency: could not be estimated
[11]
  NDBA in the cell culture medium (in words): most of the NDBA remains in the cell culture medium
  amount of NDBA in the cell lysate (in words): only a very limited amount of NDBA is found in the cell lysate
[12]
  MN formation (in words): no effect
[13]; ref Bonfanti et al. 1990
  Ames test result: positive
[13]; with metabolic activation by rodent S9, ref Inami et al. 2009
  Ames test result: positive
[14]
  MN formation (in words): no effect

## CCN(CC)N=O [NDEA, N-nitrosodiethylamine]
[2]
  increase in nuclear P53 vs vehicle control: 1.7 fold
  lowest observed adverse effect level (LOAEL) for nuclear P53 increase: 25 µM
  nuclear P53 response (in words): concentration-dependent increases
[4]; CYP2A6-expressing TK6 cells
  cytotoxicity at the highest concentration tested: 15–30%
[5]; 6.25 μM (lowest concentration tested), 24 h
  γH2A.X increase over control: 1.5 fold
[5]; 100 μM, 24 h
  γH2A.X fluorescence signal increase over the controls: 2.7 fold
[7]; 100 μM
  percentage of cells in G2/M phase: 25.1%
[7]
  G2/M phase cell cycle arrest (in words): resulted in G2/M phase cell cycle arrest
  percentage of cells in S phase (in words): concurrent decrease
[10]; 100 μM, 24 h
  increase in %MN: 2.6 fold
[10]; 24 h
  %MN response (in words): concentration-dependent increases
[10]
  genotoxic potency relative to NMPA (BMD50 estimates, both endpoints): more than tenfold less genotoxic
[13]; ref Aiub et al. 2003
  Ames test result: positive

## CC(C)N(N=O)C(C)C [NDIPA, N-nitrosodiisopropylamine]
[2]
  nuclear P53 response (in words): did not cause an increase
[4]; concentrations up to 1 mM, cell line not given
  cytotoxicity: not cytotoxic
[5]
  BMD50 for γH2A.X induction: could not be estimated
[15]; 25 mg/kg dosing group, ref Lijinsky and Taylor 1979
  mean tumor induction period: 770 days
[15]; 50 mg/kg dosing group, ref Lijinsky and Taylor 1979
  mean tumor induction period: 430 days
[15]; Sprague–Dawley rats, ref Lijinsky and Taylor 1979
  carcinogenicity: weak carcinogen
[10]; 24 h
  %MN response (in words): did not cause any significant increase
[10]
  BMD50 for MN frequency: could not be estimated

## CN(C)N=O [NDMA, N-nitrosodimethylamine, reference compound]
[16]
  vapor pressure: > 1 mm Hg
[13]; ref Aiub et al. 2003
  Ames test result: positive
[14]
  MN formation (in words): significant increases in MN formation

## CCN(N=O)C(C)C [NEIPA, N-nitrosoethylisopropylamine]
[2]
  increase in nuclear P53 vs vehicle control: 1.5 fold
  lowest observed adverse effect level (LOAEL) for nuclear P53 increase: 12.5 µM
  nuclear P53 response (in words): concentration-dependent increases
[4]; CYP2A6-expressing TK6 cells
  cytotoxicity at the highest concentration tested: 15–30%
[5]; 24 h treatment with nitrosamine
  γH2A.X response (in words): concentration-dependent increase
[7]; 100 μM
  percentage of cells in G2/M phase: 27.0%
[7]
  G2/M phase cell cycle arrest (in words): resulted in G2/M phase cell cycle arrest
  percentage of cells in S phase (in words): concurrent decrease
[10]; 100 μM, 24 h
  increase in %MN: 3.6 fold
[10]; 24 h
  %MN response (in words): concentration-dependent increases
[10]
  genotoxic potency relative to NMPA (BMD50 estimates, both endpoints): more than tenfold less genotoxic

## CN(CCCC(=O)O)N=O [NMBA, N-nitroso-N-methyl-4-aminobutanoic acid]
[2]
  nuclear P53 response (in words): did not cause an increase
[4]; CYP2A6-expressing TK6 cells
  cytotoxicity at the highest concentration tested: 15–30%
[5]; 24 h, increased signals only above this concentration
  concentration producing increased γH2A.X signals: above 100 μM
[15]; rats, large doses in drinking water, ref Lijinsky et al. 1983
  carcinogenicity: caused only bladder cancer
[7]; 400 μM
  percentage of cells in G2/M phase: 24.3%
[7]
  G2/M phase cell cycle arrest (in words): resulted in G2/M phase cell cycle arrest
  percentage of cells in S phase (in words): concurrent decrease
[10]; 24 h
  %MN response (in words): concentration-dependent increases
[10]
  genotoxic potency relative to NMPA (BMD50 estimates, both endpoints): more than 100 fold

## CN(N=O)c1ccccc1 [NMPA, N-nitrosomethylphenylamine]
[16]
  vapor pressure: > 1 mm Hg
[2]
  lowest observed adverse effect level (LOAEL) for nuclear P53 increase: 1.25 µM
  nuclear P53 response (in words): concentration-dependent increases
[17]
  mutagenicity in V79 cells: not mutagenic
[4]; CYP2A6-expressing TK6 cells
  cytotoxicity at the highest concentration tested: 15–30%
[5]; 0.625 μM, 24 h
  γH2A.X increase over control: 1.3 fold
[5]
  BMD50 for γH2A.X induction: 1.1 µM
[6]; ref Kushida et al. 2000
  mutagenicity in Salmonella typhimurium expressing human CYP2A6: mutagenic
[15]; rats, ref Kroeger-Koepke et al. 1983
  carcinogenicity: potent esophageal carcinogen
[7]; 10 μM
  percentage of cells in G2/M phase: 32.9%
[7]
  G2/M phase cell cycle arrest (in words): resulted in G2/M phase cell cycle arrest
  percentage of cells in S phase (in words): concurrent decrease
[10]; 2.5 μM, 24 h
  increase in %MN: 2.0 fold
[10]; 10 μM (highest concentration tested), 24 h
  %MN in treated cells relative to controls: 2.8 fold
[10]; 24 h
  %MN response (in words): concentration-dependent increases
[10]
  BMD50 for MN frequency: 2.2 µM
[13]; ref Koepke et al. 1990
  mutagenicity in a standard Ames test: not mutagenic

## C/C=C(/C)C(=O)O[C@H]1CCN2CC=C(COC(=O)[C@@](O)([C@H](C)OC)C(C)(C)O)[C@H]12 [lasiocarpine, Lasiocarpine, reference compound]
[9]
  MN formation (in words): significant increases in MN formation

## CO[C@@]12[C@H](COC(N)=O)C3=C(C(=O)C(C)=C(N)C3=O)N1C[C@@H]1N[C@@H]12 [mitomycin C, reference compound]
[18]
  γH2A.X response (in words): robust increase
[5]; positive control at 25 and 50 ng/ml
  γH2A.X response (in words): robust increase
